Assay outcomes as filed in PubChem BioAssay.
GalR3 antagonist = blocks the human galanin receptor 3. O60755. HEK293 GalR3-CNG cAMP membrane potential fluorescence; galR3 body fused to GalR1 C-terminus. inhibition, % at 3 µM. 0.44% of 360,000 active. AID 651719;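 active = inhibition above the screen-wide average plus 3 SD, cut at about 13% in these data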;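 note: forskolin and galanin both at EC90 stimulate the cells; cAMP rise reported by CNG channel membrane potential dye signal; 0% = forskolin plus galanin with DMSO and 100% = forskolin alone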
Target sequence (O60755 1-299 limits assumed): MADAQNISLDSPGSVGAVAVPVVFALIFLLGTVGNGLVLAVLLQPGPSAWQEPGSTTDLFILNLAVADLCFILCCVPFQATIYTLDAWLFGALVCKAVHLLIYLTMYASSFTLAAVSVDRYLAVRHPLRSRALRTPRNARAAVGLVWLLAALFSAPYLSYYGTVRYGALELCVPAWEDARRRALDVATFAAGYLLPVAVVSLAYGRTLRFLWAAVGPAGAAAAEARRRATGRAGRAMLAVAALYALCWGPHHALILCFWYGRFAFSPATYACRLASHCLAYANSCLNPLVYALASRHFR
NR2E3 ag-1 = activates human photoreceptor nuclear receptor NR2E3. AID 2300. inhibition of corepressor binding, % at 4.78 µM. 0.12% of 320,000 active. GST-NR2E3/biotin-RetCOR TR-FRET, 1536-well;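 active = percent inhibition above the cutoff of mean plus 3 SD of all tested compounds, set per screening campaign, cut at about 20% in these data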;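 note: 0% = DMSO wells and 100% = biotin wells as full block of FRET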
Target sequence (Q9Y5X4 whole entry, looked up): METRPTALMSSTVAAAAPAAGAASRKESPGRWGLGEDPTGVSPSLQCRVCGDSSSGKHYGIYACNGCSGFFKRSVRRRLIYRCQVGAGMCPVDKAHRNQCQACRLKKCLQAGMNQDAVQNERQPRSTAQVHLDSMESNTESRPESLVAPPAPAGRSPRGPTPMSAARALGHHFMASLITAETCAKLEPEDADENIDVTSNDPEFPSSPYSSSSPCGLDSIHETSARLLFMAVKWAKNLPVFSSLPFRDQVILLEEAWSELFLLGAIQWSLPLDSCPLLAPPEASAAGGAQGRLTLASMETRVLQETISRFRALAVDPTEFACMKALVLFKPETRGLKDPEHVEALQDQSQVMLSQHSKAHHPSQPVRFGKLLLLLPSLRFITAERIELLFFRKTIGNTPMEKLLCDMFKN
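Format: 1536-well format; test system: GST-NR2E3 and biotin-RetCOR proteins; read-out basis: percent inhibition of TR-FRET ratio; timing: 5 h incubation at 4 °C; detection: time-resolved FRET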
NR2E3 ag-2 = agonists of human NR2E3 nuclear receptor; Q9Y5X4; CHO-S Gal4-NCOR/VP16-NR2E3 two-hybrid, luciferase; inhibition of corepressor binding, % at 3.98 µM; 0.35% of 360,000 active;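 active = inhibition above the mean of all tested compounds plus 3 SD, cut at about 70% in these data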;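 note: 0% = DMSO with NR2E3 transfected cells and 100% = cells lacking NR2E3 construct; higher means lower luciferase signal from less NR2E3 corepressor binding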
NR2F2 inh = NR2F2 (human) inhibition, primary screen | P24468 | HEK293T NGFI-A luciferase reporter, luminescence | inhibition, % at 8.6 µM | 0.7% of 370,000 active | AID 686940;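 active = inhibition above a per-plate cutoff, mean inhibition of test wells between control levels plus 3 SD, cut at about 38% in these data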;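 note: cells cotransfected with COUP-TFII expression vector driving the NGFI-A reporter; 0% = median of COUP-TF2 test wells and 100% = reporter-only cells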
SMARCA2 act = activators of SMARCA2 function; 1% of 370,000 active; MG213 cells, MMTV-luciferase reporter, dexamethasone, overnight; activation, % at 9.1 µM; in the data active = activation above about 7.8%;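 note: 0% = vehicle wells and 100% = reference activator wells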
VP16 Luc counter = counter-screen for COUP-TFII antagonists: inhibitors of VP16; inhibition, % at 8.5 µM; shares compounds with NR2F2 inh; 25% of 2,500 active; HEK293 Gal4-VP16 luciferase reporter, luminescence; in the data active = inhibition above about 13%
COUP-TFII conf = COUP-TFII (NR2F2) inhibition, confirmation assay; shares compounds with NR2F2 inh; HEK293 NGFI-A luciferase reporter, luminescence; inhibition, % at 8.5 µM; 45% of 2,500 active; AID 687008;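 active = mean inhibition over three repeats above a set limit taken from the earlier primary screen, cut at about 38% in these data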;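 note: 100% = cells given the luciferase reporter alone without the COUP-TF2 vector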
An asterisk follows results filed as active; / = no result shown; ! = not confirmed by another sample. Most compounds without a hit are left out; they make up all but 2.2% or so of the library.

SMILES | GalR3 antagonist | NR2E3 ag-1 | NR2E3 ag-2 | NR2F2 inh | SMARCA2 act | VP16 Luc counter | COUP-TFII conf
O=C(Nc1nc(-c2ccc(S(=O)(=O)N3CCCCCC3)cc2)cs1)c1cccs1 | -1.9 | -0.6 | -4.3 | 55.5* | -2.4 | 4.1 | 25.9
O=C(NC1CCCCN(Cc2ccc(OC(F)(F)F)cc2)C1=O)c1cccc(F)c1 (stereo not drawn) | / | / | / | 11.7 | -1.8 | / | /
Cc1ccc(NC(=O)C2CCN(c3ncnc4sc(C)c(C)c34)CC2)cc1S(=O)(=O)N(C)C | 2.9 | -2.7 | -1.3 | 48.4* | -3.2 | 8.5 | 30.5
CCCC1CCC2(CCCN2CCOC(=S)Nc2cccc(Cl)c2)CC1 (stereo not drawn) | / | / | / | 8.2 | / | / | /
O=C(Nc1ccc(N2CCCCCC2)cc1)c1cccc(S(=O)(=O)N2CCOCC2)c1 | -6.3 | -0.6 | 33.3 | 46.0* | -5.9 | -2.3 | 38.3*
NC(=O)c1sc2nc3c(c(-c4ccco4)c2c1N)CCC3 | -6.5 | 11.3 | 0.0 | 19.2 | -0.3 | / | /
O=C(Nc1nc(-c2ccc(S(=O)(=O)N3CCOCC3)cc2)cs1)c1ccccc1 | -4.9 | 0.3 | 17.1 | 67.7* | -4.5 | 18.1*! | 37.5*
O=C(c1ccc(Cl)cc1)C1CCN(c2ncnc3sccc23)CC1 | / | / | / | 69.0* | / | 0.0 | 55.8*
O=c1c([N+](=O)[O-])c(Cl)c2ccccc2n1Cc1ccccc1 | / | / | / | 8.2 | / | / | /
O=C(OC12CCCN(C1)/C(=C/c1cccnc1)C2)c1ccc(F)cc1 (stereo not drawn) | / | / | / | 40.9* | -2.9 | 0.7 | 23.9
Cc1cc(/C=C2\Sc3ccccc3N2C)cc(C)[n+]1CC1CCCO1 (stereo not drawn) | -5.3 | / | -3.3 | 49.2* | -7.4 | 11.7 | 62.0*
Cc1cccc(NC(=O)c2ccc(C3SCC(=O)N3CCc3ccccc3)cc2)c1 (stereo not drawn) | 1.9 | 0.0 | 11.5 | 45.4* | -6.9 | 4.3 | 12.2
COc1cc(CC(=O)OCC(=O)Nc2sccc2C(N)=O)cc(OC)c1OC | -8.7 | -0.5 | -10.0 | 42.8* | -4.9 | -13.6 | 3.1
O=C(Nc1ccc(CN2CCS(=O)(=O)CC2)cc1)c1ccc(C(F)(F)F)cc1 | -1.3 | -2.2 | -12.2 | 50.5* | -8.9 | 12.9 | 31.7
C[C@H](O)[C@@H]1CN2CCc3ccc(N4CCOCC4)cc3[C@@H]2C[C@@H]1N(C)C(=O)c1ccco1 | / | / | / | -0.9 | -1.3 | / | /
CN(C)S(=O)(=O)Oc1ccsc1C(=O)Nc1ccc(Cl)c(Cl)c1 | -2.9 | 1.7 | -6.1 | -1.3 | 2.5 | / | /
CN(C)c1ccc(C(=S)Nc2ccccc2)cc1 | -2.6 | 2.4 | 35.9 | 46.3* | -2.8 | -88.9 | 22.1
CCNC(=O)CCc1nc(-c2ccc(C(C)C)cc2)no1 | / | / | / | 12.1 | / | / | /
Cc1cc(C(=O)CSc2ncnc3ccccc23)c(C)n1C1CC1 | -7.3 | 1.8 | 19.5 | 1.7 | -3.2 | / | /
OC(C1=CC(=Cc2ccncc2)c2ccccc21)c1ccncc1 (stereo not drawn) | -1.9 | / | -8.6 | 37.4* | -3.8 | -6.2 | -13.9
O=C(O)c1ccc(N/N=C/c2ccc(C(F)(F)F)cc2)cc1 | -2.7 | -0.7 | -20.2 | 23.3 | -2.8 | / | /
Cc1ccc(NC(=O)c2cc3c(s2)CCCC3)cc1S(=O)(=O)Nc1ccccc1Cl | -1.2 | 2.2 | 8.7 | 40.4* | -6.0 | 0.9 | 23.1
O=C(CCCN1C(=O)/C(=C/c2ccccc2Cl)SC1=S)NNC(=O)c1ccc(Cl)cc1Cl | -2.2 | -0.6 | -13.1 | 71.7* | -12.0 | 39.3* | 41.7*
O=C(/C=C/c1cccnc1)/C=C/c1cccnc1 | -5.8 | / | 5.2 | 59.2* | -8.8 | 37.7* | 20.1
c1ccc(-c2ccc(-c3nc(-c4ccccn4)no3)cc2)cc1 | -13.4 | 1.5 | 31.1 | 63.5* | -5.6 | 70.9* | 87.8*
SMILES | GalR3 antagonist | NR2E3 ag-1 | NR2E3 ag-2 | NR2F2 inh | SMARCA2 act | VP16 Luc counter | COUP-TFII conf
COc1c(F)c(F)c(C(=O)Nc2ccccc2N2CCN(C(C)=O)CC2)c(F)c1F | 3.0 | -1.5 | 3.1 | -6.7 | 0.9 | / | /
O=C(Nc1ccc(CN2CCS(=O)(=O)CC2)cc1)c1ccc(F)cc1 | -0.8 | -1.3 | -7.8 | 11.2 | 3.2 | / | /
Cc1cccc(N2CC(C(=O)Nc3cccc(S(=O)(=O)N4CCCCC4)c3)CC2=O)c1C (stereo not drawn) | -6.1 | 1.2 | 5.2 | 47.0* | -6.0 | 2.9 | 14.3
CSCCCNC(=O)C1CCN(S(=O)(=O)c2ccc3[nH]c(=O)oc3c2)CC1 | / | / | / | -5.8 | -3.0 | / | /
COC(=O)[C@]12C[C@H](CC(=O)N3CCCCC3)C(=O)N(Cc3ccc4c(c3)OCO4)C1=C[C@H](C(C)C)O[C@@H]2C1CC1 | / | / | / | 9.3 | 1.1 | / | /
C=CC[C@@H]1NN2C(=O)[C@@H](CCCC)[C@@H]3c4cc5ccccc5cc4C=NN3[C@@H]2c2cc3ccccc3cc21 | / | / | / | 18.8 | -1.3 | / | /
Cc1n[nH]c(C)c1S(=O)(=O)NCCc1ccccc1 | / | / | / | -3.6 | -3.2 | / | /
COc1cccc(CNS(=O)(=O)c2ccc3c(c2)CCN3C(=O)C2CC2)c1 | -5.3 | -1.2 | -2.9 | 6.7 | 1.4 | / | /
CC(=O)NC1C(=O)N(Cc2ccccc2)c2ccc(Br)cc21 (stereo not drawn) | -4.2 | -2.4 | -9.0 | 37.8* | -3.4 | 1.4 | 12.7
CCN1C(=O)N(C(C)=O)[C@@H]2C[C@H](C(=O)N3CCCC3)[C@H](C)[C@H](c3ccccc3)C[C@@H]21 | -5.2 | / | / | 2.6 | -4.0 | / | /
COc1ccc(Cn2c(-c3ccc(C)cc3)nc3c(c(=O)c4ccccc4n3C)c2=O)cc1 | -2.4 | 2.8 | -6.4 | 10.3 | -2.7 | / | /
C[C@H](O)[C@@H]1C(=O)N2CCc3c([nH]c4c(-c5ccccc5)cccc34)[C@@H]2C[C@@H]1N(C)C(=O)c1ccccc1F | -6.7 | / | / | -21.8 | -5.0 | / | /
Cc1cccc(-n2ncc3c2CCCC3NC(=O)CN2CCCC2=O)c1C (stereo not drawn) | -3.0 | 0.8 | 3.6 | -9.4 | -3.1 | / | /
FC(F)(F)c1cccc(NC(=S)N(CCCN2CCCC2)Cc2cccn2Cc2ccc(Cl)cc2)c1 | -3.6 | -4.5 | 44.9 | 38.5* | -4.7 | -2.2 | 1.1
O=C(NCc1cccc(Cl)c1)c1cccc(OC2CCN(C(=O)C3CC3)CC2)c1 | -0.9 | 1.1 | 5.9 | 56.2* | -6.5 | -4.3 | 31.6
CCN(CC)CCCNC(=O)Cc1c(C(=O)O)n(C)c2ccccc12 | -4.9 | 6.3 | -25.3 | -3.7 | -3.9 | / | /
O=c1c2cc3cccnc3nc2ncn1CCc1c[nH]c2ccccc12 | / | / | / | 43.8* | -5.7 | -3.7 | 2.9
Cc1nc2sc(C(N)=O)c(N)c2c2c1CCCC2 | -6.3 | 0.2 | -44.4 | 50.6* | -3.5 | 9.0 | 21.3
Cc1cc(=O)n2c3c(c4c(cc13)c(CN(C)C)cc(=O)n4C)OC2 | -6.2 | / | -17.0 | 78.2* | -11.8 | -6.9 | -1.1
C=CCN1[C@H](CO)[C@H](c2ccc(Br)cc2)[C@@H]1C#N | / | / | / | -3.1 | 3.8 | / | /
CC(C)COc1ccc(C/C(N)=N/n2cnnc2)cc1 | 1.1 | 0.2 | 2.7 | 38.6* | -3.3 | 3.1 | 18.4
CCOC(=O)c1c(C)c(C(=O)NC2CCCCCC2)c(C)n1C | -4.6 | / | 6.0 | 11.2 | -1.8 | / | /
